This sample holds only a part of the variants without activity.
B1: tRNA (parent)
chain: GUUCCGUUGGCGUAAUGGUAACGCGUCUCCCUCCUAAGGAGAAGACUGCGGGUUCGAGUCCCGUACGGAACG

Variants of: B1
Assay: yeast fitness relative to wild type (ratio to wild type); higher = fitter; tRNA-Arg(CCU), competitive growth, 37 C, YPD
Method in brief: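 Amplicons of the tRNA-Arg(CCU) gene were sequenced, 100-nucleotide paired-end, from the start population and from each end population of a pooled yeast competition. The competition, in six parallel replicates, lasted 24 hours in YPD at 37°C. Fitness relative to wild type was calculated from changes in genotype frequencies. Genotypes had to have ≥ 100 starting reads, and estimates < 0.5 were set to 0.5.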
In the case of C33G A42G G52A A70U, the yeast fitness is reported as ≤ 0.5.
U32G C61U A69C showed a yeast fitness of 0.746.
With C33A G39C C49U U54A G68A the yeast fitness was ≤ 0.5.
Variant U32G C61A has a yeast fitness of 0.535.
C34G A37U C49G showed a yeast fitness of 0.576.
In the case of C33A A40U C55U C62U, the yeast fitness is reported as ≤ 0.5.
For C33G A45U G51C, the yeast fitness was ≤ 0.5.
In the case of C34G A43U C55U A57C C66A, the yeast fitness is reported as 0.639.
Variant C34A U53A has a yeast fitness of 0.541.
In the case of C34A U53C, the yeast fitness is reported as 0.559.
With C33G A45U G56C the yeast fitness was 0.637.
Variant C34A A57U G67C has a yeast fitness of 0.605.
For C33U G56A G58C, the yeast fitness was 0.589.
C34G G52C A70U showed a yeast fitness of 0.542.
C34G C66A A69C showed a yeast fitness of 0.599.
In the case of C33A C34G G50A A70U, the yeast fitness is reported as ≤ 0.5.
With C34G G44A C49A U53A A69U the yeast fitness was ≤ 0.5.
In the case of C33G A42U G63A, the yeast fitness is reported as 0.516.
Work on C33U A70U yielded a yeast fitness of 0.902.
C33U A70C showed a yeast fitness of 0.832.
With C33U G52A the yeast fitness was 0.58.
With C33G A37G C46A C49U the yeast fitness was ≤ 0.5.
In the case of C33A U54G A70C, the yeast fitness is reported as ≤ 0.5.
In the case of C34G A42U G44A A45C G48C U64A, the yeast fitness is reported as ≤ 0.5.
U32G G67C gave a yeast fitness of 0.59.
C33U A40G gave a yeast fitness of 0.71.
In the case of C34G G56A, the yeast fitness is reported as 0.639.
In the case of C33G A42G G52A C62U A70U, the yeast fitness is reported as ≤ 0.5.
In the case of C34A G52A C61G G63A, the yeast fitness is reported as ≤ 0.5.
In the case of C34A G41C, the yeast fitness is reported as 0.757.
For C34G A40G, the yeast fitness was 0.642.
For U32G G39C C49U G52C, the yeast fitness was ≤ 0.5.
C33G C49A C55G G56C gave a yeast fitness of 0.561.
In the case of C34G G41C A69U, the yeast fitness is reported as ≤ 0.5.
Work on C34G G58C A69C yielded a yeast fitness of 0.576.
C34A G52C G63C gave a yeast fitness of 0.681.
For C34G A40U U47A G67C, the yeast fitness was ≤ 0.5.
C33U A42C G68U gave a yeast fitness of 0.538.
For C34A C55G, the yeast fitness was 0.517.
In the case of C34A C55U, the yeast fitness is reported as 0.524.
C33A C34G G50A showed a yeast fitness of 0.517.
In the case of C34A A40C C61A, the yeast fitness is reported as ≤ 0.5.
Work on C33U C62A yielded a yeast fitness of 0.824.
C33U C62G showed a yeast fitness of 0.632.
In the case of C33A C49U G52A A70C, the yeast fitness is reported as ≤ 0.5.
For C34A A40U G67A, the yeast fitness was ≤ 0.5.
With C33A U35A A70C the yeast fitness was ≤ 0.5.
Work on C33A A37G yielded a yeast fitness of 0.531.
In the case of C33A A37C, the yeast fitness is reported as ≤ 0.5.
C34A A45C A70C showed a yeast fitness of 0.701.
For C34G C49U A57U, the yeast fitness was ≤ 0.5.
With C34A A42U G58C C60A C62U the yeast fitness was 0.571.
With C34G A57G the yeast fitness was 0.568.
In the case of C34G A57U, the yeast fitness is reported as 0.523.
With C33G C62A G63C the yeast fitness was ≤ 0.5.
C34A U59G gave a yeast fitness of 0.745.
With C33U C46A C55G the yeast fitness was 0.604.
In the case of U32G G51A C55G, the yeast fitness is reported as ≤ 0.5.
Work on C34G A37C G56A yielded a yeast fitness of 0.527.
For C34G G48C G67A, the yeast fitness was ≤ 0.5.
For C34G A45U U53G A57G, the yeast fitness was 0.569.
With C34A A45U C46A G50A U54C C55G the yeast fitness was ≤ 0.5.
For C33U G39A A57G C66U, the yeast fitness was 0.557.
C33G A70G showed a yeast fitness of 0.633.
In the case of C33G C34U A65U, the yeast fitness is reported as 0.629.
In the case of C33G A57U G68A A69U, the yeast fitness is reported as ≤ 0.5.
For C33A U54C C55G, the yeast fitness was ≤ 0.5.
Work on C34G G48A A57G yielded a yeast fitness of 0.631.
For C33U C62U G63A, the yeast fitness was ≤ 0.5.
In the case of C34A G39C, the yeast fitness is reported as 0.792.
Work on U32G C46U A69U yielded a yeast fitness of 0.602.
In the case of C33U C55U A70U, the yeast fitness is reported as 0.627.
For C33U C34U G38A G51A C55A A65U, the yeast fitness was 0.566.
For U32G U35A G38C G51C C66U, the yeast fitness was 0.579.
Variant C33U C34A has a yeast fitness of 0.574.
For U32G C33U A37G A43C, the yeast fitness was ≤ 0.5.
In the case of C34G U47G, the yeast fitness is reported as 0.561.
In the case of C34G A36C A70C, the yeast fitness is reported as ≤ 0.5.
For C33G A42C C49G G58C C62G, the yeast fitness was 0.513.
In the case of C34G U53G, the yeast fitness is reported as ≤ 0.5.
With C33G G39C C55A the yeast fitness was ≤ 0.5.
C33G C61G showed a yeast fitness of 0.815.
Variant C33G G51A A65C has a yeast fitness of 0.709.
C34G C46A C62U gave a yeast fitness of 0.541.
In the case of U32G U35G A36C A37G C61G A70G, the yeast fitness is reported as ≤ 0.5.
C34G A36U G58A gave a yeast fitness of 0.605.
In the case of C33G C62A G67C, the yeast fitness is reported as ≤ 0.5.
For C34A C49U C61G, the yeast fitness was ≤ 0.5.
For C33U C46U G68C, the yeast fitness was 0.615.
In the case of U32G U35A G38C C46G, the yeast fitness is reported as ≤ 0.5.
In the case of C33G U35A, the yeast fitness is reported as ≤ 0.5.
For C33G U35C, the yeast fitness was 0.603.
With C34G A36G A57U the yeast fitness was ≤ 0.5.
In the case of C34A C49A U59G C66U, the yeast fitness is reported as ≤ 0.5.
For C34G A57C G63A, the yeast fitness was ≤ 0.5.
In the case of C34G G58A G63C, the yeast fitness is reported as ≤ 0.5.
Variant C33A G39C G41C G44C A69C has a yeast fitness of 0.577.
For C33A A43G A45C C60A, the yeast fitness was 0.564.
For C33G A45U C46U G56C, the yeast fitness was ≤ 0.5.
In the case of C33G A40U G56A, the yeast fitness is reported as ≤ 0.5.
With C34G A42C C46U U54A C55G G58C C66A the yeast fitness was ≤ 0.5.
With C33U G50A G52C A65C the yeast fitness was 0.564.
In the case of C34A C46U, the yeast fitness is reported as 0.615.
Work on C34A C46A yielded a yeast fitness of 0.691.
With C34A C46G the yeast fitness was 0.693.
With U32G C55A A57G the yeast fitness was ≤ 0.5.
In the case of C34A A36C C61U U64A, the yeast fitness is reported as ≤ 0.5.
With C34A A43C A65C the yeast fitness was ≤ 0.5.
In the case of C34G C62G C66G A69C, the yeast fitness is reported as ≤ 0.5.
In the case of C33G U47A, the yeast fitness is reported as 0.579.
In the case of C34A A37C G67C A69G, the yeast fitness is reported as ≤ 0.5.
With C33U A57G C66U the yeast fitness was ≤ 0.5.
In the case of C33A G50A, the yeast fitness is reported as 0.545.
With C34A G56C the yeast fitness was ≤ 0.5.
With U32G U59C C61A the yeast fitness was ≤ 0.5.
C33U A42C A70G gave a yeast fitness of 0.75.
In the case of C34A G41A C55G, the yeast fitness is reported as ≤ 0.5.
With C33G A36U A57C the yeast fitness was ≤ 0.5.
In the case of C33U A36C U54C, the yeast fitness is reported as ≤ 0.5.
Work on C34A A43C G67A yielded a yeast fitness of 0.537.
With C33A A57U the yeast fitness was 0.564.
Variant C33A A57G has a yeast fitness of 0.781.
For C34G A40C G48A, the yeast fitness was ≤ 0.5.
C33G A40U A70G gave a yeast fitness of 0.545.
For C33U U47A G63A, the yeast fitness was ≤ 0.5.
Work on C33U A43C yielded a yeast fitness of 0.656.
C33U A43U showed a yeast fitness of 0.898.
In the case of C33G A45G U64A, the yeast fitness is reported as 0.586.
For C33A U35G C49U A65U, the yeast fitness was ≤ 0.5.
For C34G A37C C62A, the yeast fitness was ≤ 0.5.
For C33U A42C U64C A70G, the yeast fitness was ≤ 0.5.
Variant C33A A70U has a yeast fitness of 0.655.
In the case of C33U A36C A43G A57U, the yeast fitness is reported as ≤ 0.5.
In the case of C33U C49G C60G C62G G63A, the yeast fitness is reported as ≤ 0.5.
C33A A42C A45C U47G gave a yeast fitness of 0.515.
C33U C61A G63C A65G gave a yeast fitness of 0.549.
Variant C34G C49G G68C has a yeast fitness of 0.629.
For C34G C61U, the yeast fitness was 0.602.
Work on C33G G38C C46A yielded a yeast fitness of 0.551.
With C33U C61U A69G the yeast fitness was ≤ 0.5.
For C33G A42U A45G, the yeast fitness was ≤ 0.5.
In the case of C33A A36U C62U, the yeast fitness is reported as ≤ 0.5.
With C33G G39U A69C the yeast fitness was ≤ 0.5.
C33U A45U G68A showed a yeast fitness of 0.67.
For C34G C60U C61U, the yeast fitness was 0.545.
With C34G U35A A57U the yeast fitness was ≤ 0.5.
For C34G G41A A42C C66U, the yeast fitness was ≤ 0.5.
Work on C34A A43U A70U yielded a yeast fitness of 0.607.
C34G G52A showed a yeast fitness of 0.562.
With C34G G52C the yeast fitness was ≤ 0.5.
In the case of U32G U35A G48A G63C A69G, the yeast fitness is reported as 0.524.
In the case of C33U C49G G52C, the yeast fitness is reported as 0.501.
With C34G G52A A65U the yeast fitness was ≤ 0.5.
With C34A G41A C62U the yeast fitness was ≤ 0.5.
For C33G A43G U59A, the yeast fitness was ≤ 0.5.
In the case of C33G G52A G56U, the yeast fitness is reported as ≤ 0.5.
Work on C34G G41C yielded a yeast fitness of 0.617.
For C33A C34U G52A A57G, the yeast fitness was ≤ 0.5.
C34G A40G C46G C49A U59C showed a yeast fitness of 0.55.
For C33G A37G A43C G58C, the yeast fitness was 0.547.
Work on C33U A65C G68C yielded a yeast fitness of 0.504.
For C33U G44C C60U A69G, the yeast fitness was ≤ 0.5.
In the case of C33U G56A C61G C66U, the yeast fitness is reported as ≤ 0.5.
For C33G C61A C62U, the yeast fitness was ≤ 0.5.
C34A A70G gave a yeast fitness of 0.634.
Work on C34A A37C C49A yielded a yeast fitness of 0.522.
C34G A42G A43U gave a yeast fitness of 0.635.

Source: the RNAGym collection of RNA variant scans (doi:10.1126/science.aae0568)
